This note sets out measurements from ChEMBL document CHEMBL1149132, “Structure-activity study of the ORL1 antagonist Ac-Arg-D-Cha-Qaa-D-Arg-D-p-ClPhe-NH2” (J Med Chem, 2004).

Where only a bound is given, the exact number is not on record here.

Chain of Nociceptin receptor (P41146 whole entry): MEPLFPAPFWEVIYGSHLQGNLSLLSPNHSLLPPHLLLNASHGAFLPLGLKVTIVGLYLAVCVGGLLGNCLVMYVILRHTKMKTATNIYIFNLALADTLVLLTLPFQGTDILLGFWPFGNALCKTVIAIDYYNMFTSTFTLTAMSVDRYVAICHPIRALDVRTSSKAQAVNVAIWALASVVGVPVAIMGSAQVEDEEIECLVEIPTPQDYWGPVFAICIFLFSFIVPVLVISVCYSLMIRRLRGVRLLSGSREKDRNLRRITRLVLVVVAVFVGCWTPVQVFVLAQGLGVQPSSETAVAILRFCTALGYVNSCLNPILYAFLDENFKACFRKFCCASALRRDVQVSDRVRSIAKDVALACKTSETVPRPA
Chain of Kappa-type opioid receptor (P41145 whole entry): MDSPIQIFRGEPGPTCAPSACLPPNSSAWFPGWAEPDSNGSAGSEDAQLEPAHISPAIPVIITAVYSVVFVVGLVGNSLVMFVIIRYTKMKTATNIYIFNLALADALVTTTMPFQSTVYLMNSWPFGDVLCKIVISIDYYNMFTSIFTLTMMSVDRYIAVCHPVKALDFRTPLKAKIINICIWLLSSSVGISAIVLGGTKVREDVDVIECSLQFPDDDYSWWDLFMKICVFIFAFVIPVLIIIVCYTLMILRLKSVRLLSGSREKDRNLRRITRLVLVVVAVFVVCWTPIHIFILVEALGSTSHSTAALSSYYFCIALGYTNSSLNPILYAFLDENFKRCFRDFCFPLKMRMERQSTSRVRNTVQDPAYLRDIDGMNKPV

The first assay has as its target Kappa-type opioid receptor (Homo sapiens, UniProt P41145). As to the kind of experiment: Binding affinity against human Opioid receptor kappa 1 (hKOR) was determined using [3H]diprenorphine in vitro in CHO cells. In kind it is cell-based. In a few lines: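 Competition binding with [3H]diprenorphine on membrane homogenates of CHO cells stably expressing recombinant human KOR. Ki reported as mean ± SEM of two or more separate experiments, each run in duplicate.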
Broadly, the Ki is a measure of affinity in units of concentration, obtained from inhibition or displacement. Take `CC(=O)N[C@@H](CCCN=C(N)N)C(=O)N[C@H](CC1CCCCC1)C(=O)N[C@H]1CC[C@H]2CCC[C@@H](C(=O)N[C@H](CCCNC(N)=O)C(N)=O)N2C1=O`: the Ki is greater than 5000 nM.

Consider `CC(=O)N[C@@H](CCCNC(N)=O)C(=O)N[C@H](CC1CCCCC1)C(=O)N[C@H]1CC[C@H]2CCC[C@@H](C(=O)N[C@H](CCCN=C(N)N)C(=O)N[C@H](Cc3ccc(Cl)cc3)C(N)=O)N2C1=O`, for which the affinity, expressed as Ki, was 4270 nM.

In turn, `CC(=O)N[C@@H](CCCN=C(N)N)C(=O)N[C@H](CC1CCCCC1)C(=O)N[C@H]1CC[C@H]2CCC[C@@H](C(=O)N[C@H](CCCN=C(N)N)C(=O)N[C@H](Cc3ccc(Cl)cc3)C(N)=O)N2C1=O` showed a Ki of 105 nM.

As to `CC(=O)N[C@@H](CCCN=C(N)N)C(=O)N[C@H](CC1CCCCC1)C(=O)N[C@H]1CC[C@@H]2SC[C@@H](C(=O)N[C@H](CCCN=C(N)N)C(=O)NC(Cc3ccc(Cl)cc3)C(N)=O)N2C1=O` (stereo not given in full), the Ki turned out to be 78 nM.

In the case of `CC(=O)N[C@@H](CCCN=C(N)N)C(=O)N[C@H](CC1CCCCC1)C(=O)N[C@H]1CC[C@H]2CCC[C@@H](C(=O)N[C@H](CCCNC(N)=O)C(=O)N[C@H](Cc3ccc(Cl)cc3)C(N)=O)N2C1=O`, the Ki is greater than 5000 nM.

For a further assay, the target named is Mu-type opioid receptor (Homo sapiens, UniProt P35372). Kind of assay: Binding affinity against human Opioid receptor mu 1 (hMOR) was determined using [3H]diprenorphine in vitro transfected to COS-1 cells. It is filed as cell-based. In a few lines: (§1)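 Competition binding with [3H]diprenorphine on membrane homogenates of COS-1 cells transiently transfected with human MOR or human DOR. Ki given as mean ± SEM from two or more separate experiments done in duplicate.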
Chain of Mu-type opioid receptor (P35372 whole entry): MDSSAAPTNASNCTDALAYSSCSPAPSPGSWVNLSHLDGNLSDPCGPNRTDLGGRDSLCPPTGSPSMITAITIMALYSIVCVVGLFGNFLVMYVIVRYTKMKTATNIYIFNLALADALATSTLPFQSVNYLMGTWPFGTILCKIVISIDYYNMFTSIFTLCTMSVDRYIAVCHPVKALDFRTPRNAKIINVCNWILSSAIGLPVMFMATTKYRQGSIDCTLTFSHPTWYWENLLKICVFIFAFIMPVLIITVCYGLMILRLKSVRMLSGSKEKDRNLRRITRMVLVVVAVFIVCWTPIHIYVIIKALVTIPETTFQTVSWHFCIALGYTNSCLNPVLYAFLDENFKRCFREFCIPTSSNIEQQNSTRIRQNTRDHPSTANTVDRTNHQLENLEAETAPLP
Take `CC(=O)N[C@@H](CCCN=C(N)N)C(=O)N[C@H](CC1CCCCC1)C(=O)N[C@H]1CC[C@H]2CCC[C@@H](C(=O)N[C@H](CCCNC(N)=O)C(N)=O)N2C1=O`: the Ki was greater than 5000 nM.

Consider `CC(=O)N[C@@H](CCCNC(N)=O)C(=O)N[C@H](CC1CCCCC1)C(=O)N[C@H]1CC[C@H]2CCC[C@@H](C(=O)N[C@H](CCCN=C(N)N)C(=O)N[C@H](Cc3ccc(Cl)cc3)C(N)=O)N2C1=O`, for which the Ki turned out to be 2560 nM.

`CC(=O)N[C@@H](CCCN=C(N)N)C(=O)N[C@H](CC1CCCCC1)C(=O)N[C@H]1CC[C@H]2CCC[C@@H](C(=O)N[C@H](CCCN=C(N)N)C(=O)N[C@H](Cc3ccc(Cl)cc3)C(N)=O)N2C1=O` returned an inhibitory constant (Ki) of 90 nM.

The compound `CC(=O)N[C@@H](CCCN=C(N)N)C(=O)N[C@H](CC1CCCCC1)C(=O)N[C@H]1CC[C@@H]2SC[C@@H](C(=O)N[C@H](CCCN=C(N)N)C(=O)NC(Cc3ccc(Cl)cc3)C(N)=O)N2C1=O` (stereo not given in full) had a Ki of 53 nM.

In the case of `CC(=O)N[C@@H](CCCN=C(N)N)C(=O)N[C@H](CC1CCCCC1)C(=O)N[C@H]1CC[C@H]2CCC[C@@H](C(=O)N[C@H](CCCNC(N)=O)C(=O)N[C@H](Cc3ccc(Cl)cc3)C(N)=O)N2C1=O`, the inhibition constant Ki is greater than 5000 nM.

A further assay deals with Delta-type opioid receptor (Homo sapiens, UniProt P41143). As to the kind of experiment: Binding affinity against human opioid receptor delta 1 was determined using [3H]diprenorphine in vitro transfected to COS-1 cells. In kind it is cell-based. In a few lines: as §1
Chain of Delta-type opioid receptor (P41143 whole entry): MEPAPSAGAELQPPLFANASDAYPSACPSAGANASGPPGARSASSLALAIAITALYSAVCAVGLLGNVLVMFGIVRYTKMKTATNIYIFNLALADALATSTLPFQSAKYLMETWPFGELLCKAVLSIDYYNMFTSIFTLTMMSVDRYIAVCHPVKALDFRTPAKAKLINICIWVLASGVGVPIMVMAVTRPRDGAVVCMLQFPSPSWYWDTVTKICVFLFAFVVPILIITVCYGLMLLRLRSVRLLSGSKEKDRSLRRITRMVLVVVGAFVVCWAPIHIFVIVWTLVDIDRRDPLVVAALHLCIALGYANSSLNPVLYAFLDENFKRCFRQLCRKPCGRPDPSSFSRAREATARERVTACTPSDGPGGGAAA
`CC(=O)N[C@@H](CCCN=C(N)N)C(=O)N[C@H](CC1CCCCC1)C(=O)N[C@H]1CC[C@H]2CCC[C@@H](C(=O)N[C@H](CCCNC(N)=O)C(N)=O)N2C1=O` registered a Ki greater than 5000 nM.

In turn, `CC(=O)N[C@@H](CCCNC(N)=O)C(=O)N[C@H](CC1CCCCC1)C(=O)N[C@H]1CC[C@H]2CCC[C@@H](C(=O)N[C@H](CCCN=C(N)N)C(=O)N[C@H](Cc3ccc(Cl)cc3)C(N)=O)N2C1=O` registered a Ki greater than 5000 nM.

The compound `CC(=O)N[C@@H](CCCN=C(N)N)C(=O)N[C@H](CC1CCCCC1)C(=O)N[C@H]1CC[C@H]2CCC[C@@H](C(=O)N[C@H](CCCN=C(N)N)C(=O)N[C@H](Cc3ccc(Cl)cc3)C(N)=O)N2C1=O` had a Ki greater than 5000 nM.

The compound `CC(=O)N[C@@H](CCCN=C(N)N)C(=O)N[C@H](CC1CCCCC1)C(=O)N[C@H]1CC[C@@H]2SC[C@@H](C(=O)N[C@H](CCCN=C(N)N)C(=O)NC(Cc3ccc(Cl)cc3)C(N)=O)N2C1=O` (stereo not given in full) returned a Ki of 222 nM. This lies in the sub-micromolar range.

Regarding `CC(=O)N[C@@H](CCCN=C(N)N)C(=O)N[C@H](CC1CCCCC1)C(=O)N[C@H]1CC[C@H]2CCC[C@@H](C(=O)N[C@H](CCCNC(N)=O)C(=O)N[C@H](Cc3ccc(Cl)cc3)C(N)=O)N2C1=O`, the Ki was greater than 5000 nM.

A further assay has as its target Nociceptin receptor (Homo sapiens, UniProt P41146). Kind of assay: Binding affinity against human opioid receptor like 1 (hORL) was determined using [leucyl-3H]nociceptin in vitro in CHO cells. It is filed as cell-based. In a few lines:
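Displacement of [leucyl-3H]nociceptin from membrane homogenates of CHO cells stably expressing recombinant human ORL1. Ki values are means ± SEM of two or more independent experiments, each in duplicate.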
Compound `CC(=O)N[C@@H](CCCN=C(N)N)C(=O)N[C@H](CC1CCCCC1)C(=O)N[C@H]1CC[C@H]2CCC[C@@H](C(=O)N[C@H](CCCNC(N)=O)C(N)=O)N2C1=O` came in with an inhibition constant Ki greater than 5000 nM.

`CC(=O)N[C@@H](CCCNC(N)=O)C(=O)N[C@H](CC1CCCCC1)C(=O)N[C@H]1CC[C@H]2CCC[C@@H](C(=O)N[C@H](CCCN=C(N)N)C(=O)N[C@H](Cc3ccc(Cl)cc3)C(N)=O)N2C1=O` came in with a Ki of 72 nM.

Compound `CC(=O)N[C@@H](CCCN=C(N)N)C(=O)N[C@H](CC1CCCCC1)C(=O)N[C@H]1CC[C@H]2CCC[C@@H](C(=O)N[C@H](CCCN=C(N)N)C(=O)N[C@H](Cc3ccc(Cl)cc3)C(N)=O)N2C1=O` had a Ki of 27 nM.

Compound `CC(=O)N[C@@H](CCCN=C(N)N)C(=O)N[C@H](CC1CCCCC1)C(=O)N[C@H]1CC[C@@H]2SC[C@@H](C(=O)N[C@H](CCCN=C(N)N)C(=O)NC(Cc3ccc(Cl)cc3)C(N)=O)N2C1=O` (stereo not given in full) came in with a Ki of 34 nM.

`CC(=O)N[C@@H](CCCN=C(N)N)C(=O)N[C@H](CC1CCCCC1)C(=O)N[C@H]1CC[C@H]2CCC[C@@H](C(=O)N[C@H](CCCNC(N)=O)C(=O)N[C@H](Cc3ccc(Cl)cc3)C(N)=O)N2C1=O`: the Ki was greater than 5000 nM.
